Laboratory results from ChEMBL document CHEMBL1212801, “Inhibitor resistance in the KPC-2 beta-lactamase, a preeminent property of this class A beta-lactamase” (Antimicrob Agents Chemother, 2010).
≈ marks a conversion by molar mass, not a printed value. Calls of active or inactive are those of the source. The rule behind the calls is not given here.

Experiments:
[1] = tested on: Escherichia coli str. K-12 substr. DH10B; test: Km for Escherichia coli DH10B beta-lactamase KPC-2
[2] = tested on: Escherichia coli str. K-12 substr. DH10B; test: Ratio of Kcat to Kinact for Escherichia coli DH10B beta-lactamase KPC-2
[3] = tested on: Escherichia coli str. K-12 substr. DH10B; test: Ratio of Kinact to Km for Escherichia coli DH10B beta-lactamase KPC-2
[4] = tested on: Escherichia coli str. K-12 substr. DH10B; test: Inhibition of Escherichia coli DH10B beta-lactamase KPC-2 assessed as residual activity at 25 to 200 uM after 72 hrs by diode array spectrophotometry
Escherichia coli [5] = test: Antimicrobial activity against Escherichia coli DH10B by CLSI method; settings: K-12 DH10B
Escherichia coli [6] = test: Antimicrobial activity against Escherichia coli DH10B harboring beta lactamase KPC-2 by CLSI method; settings: K-12 DH10B
Klebsiella pneumoniae = test: Antimicrobial activity against Klebsiella pneumoniae 1534 harboring beta lactamase KPC-2 by CLSI method; assay type: functional
Method in brief: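 […] agar dilution MICs per CLSI, using a Steers replicator spotting 10^4 CFU per spot. For clavulanic acid and sulbactam, ampicillin was fixed at 50 mg/liter while inhibitor was increased. Piperacillin-tazobactam was tested at 8:1. Test inhibitors were held at 4 mg/liter while piperacillin, imipenem or cefotaxime was increased.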

[7] = tested on: Escherichia coli str. K-12 substr. DH10B; test: Inhibition of Escherichia coli DH10B beta-lactamase KPC-2 assessed as residual activity at 25 to 200 uM after 24 hrs by diode array spectrophotometry
[8] = (§1) Activity at Escherichia coli DH10B beta-lactamase KPC-2 by diode array spectrophotometry; design: species or system Escherichia coli str. K-12 substr. DH10B
[9] = tested on: Escherichia coli str. K-12 substr. DH10B; test: as §1
[10] = tested on: Escherichia coli str. K-12 substr. DH10B; test: Ratio of Kcat to Km for Escherichia coli DH10B beta-lactamase KPC-2
Method in brief: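 Steady-state assay on a diode array spectrophotometer with 10 nM purified KPC-2 and substrates at 5–200 μM, in 10 mM PBS pH 7.4 at room temperature. Spontaneous imipenem hydrolysis was subtracted. Vmax and Km came from a nonlinear least-squares Michaelis-Menten fit.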

[11] = tested on: Escherichia coli str. K-12 substr. DH10B; test: Inhibition of Escherichia coli DH10B beta-lactamase KPC-2 assessed as residual activity at 25 to 200 uM after 24 hrs by diode array spectrophotometry; values are per cent of control
[12] = tested on: Escherichia coli str. K-12 substr. DH10B; test: Inhibition of Escherichia coli DH10B beta-lactamase KPC-2 at 0.025 mM by UVD spectroscopy

O=C(O)[C@H]1/C(=C/CO)O[C@@H]2CC(=O)N21
Km [1]: 8.4 µM
kcat/kinact [2]: 2500
kinact/Km [3]: 3600 M⁻¹ s⁻¹
Activity [4]: 5%

CC1(C)S[C@@H]2[C@H](NC(=O)[C@H](N)c3ccccc3)C(=O)N2[C@H]1C(=O)O [AMPICILLIN]
MIC (Escherichia coli [5]): 1 µg/mL (≈ 2.86 µM)
MIC (Escherichia coli [6]): 4100 µg/mL (≈ 11700 µM)
MIC (Klebsiella pneumoniae): 8190 µg/mL (≈ 23400 µM)

C[C@]1(Cn2ccnn2)[C@H](C(=O)O)N2C(=O)C[C@H]2S1(=O)=O
Km [1]: 78.5 µM
kcat/kinact [2]: 500
kinact/Km [3]: 2500 M⁻¹ s⁻¹
Activity [7]: 50%

CCN1CCN(C(=O)N[C@@H](C(=O)N[C@@H]2C(=O)N3[C@@H]2SC(C)(C)[C@@H]3C(=O)O)c2ccccc2)C(=O)C1=O [PIPERACILLIN]
MIC (Escherichia coli [5]): 2 µg/mL (≈ 3.86 µM)
MIC (Escherichia coli [6]): 1020 µg/mL (≈ 1980 µM)
MIC (Klebsiella pneumoniae): 1020 µg/mL (≈ 1980 µM)
Ki [8]: 16 µM
kcat [9]: 17 s⁻¹
kcat/Km [10]: 1.1 µM/s

O=C(O)C1=CSC2/C(=C\c3cc4n(n3)CSC4)C(=O)N12 (stereo not given)
Km [1]: 0.06 µM
kcat/kinact [2]: 250
kinact/Km [3]: 180000 M⁻¹ s⁻¹
residual activity [11]: 20%
inhibition [12]: Active

O=C(Cc1cccs1)N[C@@H]1C(=O)N2C(C(=O)O)=C(/C=C/c3ccc([N+](=O)[O-])cc3[N+](=O)[O-])CS[C@H]12 [NITROCEFIN]
Ki [8]: 5 µM
kcat [9]: 30 s⁻¹
kcat/Km [10]: 6.4 µM/s

CC1(C)[C@H](C(=O)O)N2C(=O)C[C@H]2S1(=O)=O
Km [1]: 135 µM
kcat/kinact [2]: 1000
kinact/Km [3]: 1200 M⁻¹ s⁻¹
Activity [7]: 50%

C[C@@H](O)[C@H]1C(=O)N2C(C(=O)O)=C(SCCNC=N)C[C@H]12 [IMIPENEM ANHYDROUS]
MIC (Escherichia coli [6]): 8 µg/mL (≈ 26.7 µM)
MIC (Klebsiella pneumoniae): 8 µg/mL (≈ 26.7 µM)
Ki [8]: 19 µM
kcat [9]: 19 s⁻¹
kcat/Km [10]: 1 µM/s

CO/N=C(\C(=O)N[C@@H]1C(=O)N2C(C(=O)O)=C(COC(C)=O)CS[C@H]12)c1csc(N)n1 [CEFOTAXIME]
MIC (Escherichia coli [5]): 0.06 µg/mL (≈ 0.132 µM)
MIC (Escherichia coli [6]): 8 µg/mL (≈ 17.6 µM)
MIC (Klebsiella pneumoniae): 16 µg/mL (≈ 35.1 µM)
Ki [8]: 120 µM
kcat [9]: 78 s⁻¹
kcat/Km [10]: 0.6 µM/s
